PG9 binder = binders of HIV-1 gp120 antibody PG9, primary screen, biochemical, TR-FRET | TR-FRET gp120-PG9 antibody binding | inhibition, % at 6.7 µM | 360,000 compounds, 0.43% hits; in the data active = inhibition above about 8.5%
MC4R ag barr = MC4R agonists recruiting beta-arrestin, primary screen, cell-based, luminescence, agonist arm of biased-ligand search; Melanocortin receptor 4 (Homo sapiens), P32245; U2OS MC4R beta-arrestin complementation; percent of melanotan II response, DMSO zero; activation, % at 8.9 µM; 360,000 compounds, 0.98% hits;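 active = activation above a per-plate cutoff, the mean activation of sample wells on that plate plus 3 SD, cut at about 8% in these data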
Rev-erbA mod = modulators of Rev-erb alpha DNA binding, primary screen, biochemical, FITC-DNA, fluorescence polarization, uHTS; activity, % at 10 µM; Rev-erbα–FITC-DNA binding, 90 min; 370,000 compounds, 0.79% hits;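 active = activity above about 14%, limit read from the data; passing the limit was not always enough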
Target sequence (P20393 whole entry, looked up): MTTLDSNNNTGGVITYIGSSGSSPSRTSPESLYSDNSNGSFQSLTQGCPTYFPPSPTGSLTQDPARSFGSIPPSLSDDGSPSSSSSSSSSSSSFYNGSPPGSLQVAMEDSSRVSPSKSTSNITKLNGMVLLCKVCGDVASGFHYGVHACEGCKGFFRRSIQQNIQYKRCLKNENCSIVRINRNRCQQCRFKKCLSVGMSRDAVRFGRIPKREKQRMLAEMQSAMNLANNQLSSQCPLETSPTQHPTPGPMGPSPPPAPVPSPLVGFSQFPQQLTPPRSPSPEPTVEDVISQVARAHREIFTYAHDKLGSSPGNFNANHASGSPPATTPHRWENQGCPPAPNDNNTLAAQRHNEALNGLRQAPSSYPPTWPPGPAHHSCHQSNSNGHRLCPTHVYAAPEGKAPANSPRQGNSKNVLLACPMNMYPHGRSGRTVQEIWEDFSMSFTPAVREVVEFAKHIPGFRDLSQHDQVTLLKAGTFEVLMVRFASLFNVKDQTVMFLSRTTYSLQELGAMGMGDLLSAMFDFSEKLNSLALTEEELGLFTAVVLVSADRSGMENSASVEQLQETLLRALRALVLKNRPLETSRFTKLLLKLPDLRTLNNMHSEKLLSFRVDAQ
NR2E3 ag-1 = NR2E3 agonists in two-hybrid cells, primary screen, cell-based, luminescence, CHO-S, Gal4-NCOR/VP16-NR2E3. Photoreceptor-specific nuclear receptor (Homo sapiens), Q9Y5X4. luciferase. inhibition of corepressor binding, % at 3.98 µM. 360,000 compounds, 0.35% hits. AID 602229, 2012;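 active = inhibition above the mean of all tested compounds plus 3 SD, cut at about 70% in these data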;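 also: higher means lower luciferase signal from less NR2E3 corepressor binding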
MC4R antag cAMP = MC4R antagonists of cAMP signaling, primary screen, cell-based, TR-FRET, antagonist arm of biased-ligand search; Melanocortin receptor 4 (Homo sapiens), P32245; MC4R-expressing cells, MTII-stimulated cAMP, LANCE TR-FRET; inhibition, % at 6.5 µM; 360,000 compounds, 0.48% hits;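 active = inhibition above its plate's cutoff, the mean of tested wells on that plate plus 3 SD, cut at about 29% in these data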
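System – human MC4R-expressing U2OS cells · Also added – Melanotan II · Dosing – one concentration, 6.5 µM nominal · Timing – 30-min compound, 1-h challenge, 1-h detection, room temperature · Measured by – Eu-cAMP/anti-cAMP TR-FRET, emission 671 nm · Replicates – singlicate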
NR2E3 ag-2 = inhibitors of NR2E3-RetCOR corepressor binding, primary screen, NR2E3 agonist project, biochemical, TR-FRET, GST-NR2E3, biotin-RetCOR; 1536-well; inhibition of corepressor binding, % at 4.78 µM; Photoreceptor-specific nuclear receptor (Homo sapiens), Q9Y5X4; 320,000 compounds, 0.12% hits; AID 2300, 2010;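 active = percent inhibition above the cutoff of mean plus 3 SD of all tested compounds, set per screening campaign, cut at about 20% in these data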
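Material – GST-tagged NR2E3 plus biotinylated RetCOR corepressor · Quantity – NR2E3 fusion 1.35 nM · Times – 5 h incubation at 4 °C · Medium – pH 7.5 Tris-based buffer · Technique – TR-FRET, Eu(K)-anti-GST donor, streptavidin-D2 acceptor, ex 340, em 617/671 nm · Benchmarks – high control biotin, low control 0.6% DMSO · Format – 1536-well plates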
NR2E3 ag conf = NR2E3 agonist confirmation in cells, cell-based, luminescence, CHO-S two-hybrid. CHO-S mammalian two-hybrid NR2E3-NCOR, luciferase luminescence. inhibition, % at 3.98 µM. 2,300 compounds, 51% hits. shares compounds with NR2E3 ag-1;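 active = average inhibition above a cutoff equal to the mean inhibition of all tested compounds plus one SD, cut at about 70% in these data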
GAL4-VP16 luc = GAL4-VP16 reporter modulators, confirmation, counter-screen for NR2E3 agonist project, cell-based, luminescence, CHO-S, high throughput | inhibition, % at 3.98 µM | shares compounds with NR2E3 ag-1 | 2,300 compounds, 29% hits | CHO-S GAL4-VP16 luciferase reporter;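 active = mean inhibition above a cutoff equal to the average over all tested compounds plus one standard deviation, cut at about 70% in these data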;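 also: luciferase from a UAS reporter driven by GAL4-VP16 transactivation; higher means less reporter light so more repression of VP16 activity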
Each line names hits and unclear results; the compound was inactive in the other large screens (follow-up assays come after a bar, where shown). Only some compounds are listed: those with a hit (about 2.7% of all), similar ones and a draw of the others.

CCOc1ccc(NS(=O)(=O)c2ccc(C(=O)N3CCCC(C)C3)cc2)cc1 (centres undefined)	none | NR2E3 ag conf 73.8 | GAL4-VP16 luc inactive
CCc1ccn2cc(-c3cc(-c4ccccc4)no3)nc2c1	none
Cc1cc(C)cc(NCc2cc(=O)oc3cc(-c4ccccc4)c(O)cc23)c1	none
COc1ccc(S(=O)(=O)N2CCOCC2)cc1NS(=O)(=O)c1ccc(F)c(F)c1	none (no result: NR2E3 ag-2)
CCS(=O)(=O)N1CCCC(C(=O)c2ccc(OC)cc2C)C1 (centres undefined)	none
COC(=O)c1cc2n(n1)CCN(Cc1ccccc1F)C2=O	none
Fc1ccc2[nH]c3c(NCc4ccccc4)ncnc3c2c1	NR2E3 ag-1 90.0 | NR2E3 ag conf 97.5 | GAL4-VP16 luc 86.8
Nc1ccc(Cl)cc1C(=O)c1ccc[nH]1	none (no result: NR2E3 ag-2)
O=C(NNc1ccccc1)C(=O)NNc1ccccc1	none (no result: NR2E3 ag-2) | NR2E3 ag conf inactive | GAL4-VP16 luc inactive
CC1CCN(C(=O)C2CCN(C(=O)c3cc4sccc4n3Cc3ccc(F)cc3)CC2)CC1	none
CCCN(CCC)CC(O)CN(c1cc([N+](=O)[O-])ccc1OC)S(=O)(=O)c1ccccc1 (centres undefined)	none
COc1ccc(NC(=O)Nc2nnc(Cc3ccc(OC)c(OC)c3)s2)cc1	none
O=C(C1=C(O)C(=O)N(CCN2CCOCC2)C1c1ccc(Br)cc1)c1cc2ccccc2o1 (centres undefined)	none
CCOC(=O)c1nn(-c2ccc(OCC)cc2)c2nc(CC(C)C)c(C#N)c(=O)n12	none
CCN(CCCNC(=O)Cn1cc2c(n1)CCCC2)c1cccc(C)c1	none
COc1ccc(C(=O)C2CCCN(S(=O)(=O)c3ccc(C(C)=O)cc3)C2)c(C)c1 (centres undefined)	NR2E3 ag-1 83 | NR2E3 ag conf inactive | GAL4-VP16 luc inactive
Nc1ccc(Br)cc1-c1nc2ccccc2[nH]c1=O	none | NR2E3 ag conf 91.1 | GAL4-VP16 luc 76.8
CC(C)Nc1ncnc2c1ncn2[C@H]1CN(Cc2ccc(-c3ccccc3)cc2)C[C@@H](CO)O1	NR2E3 ag-1 73 (no result: NR2E3 ag-2) | NR2E3 ag conf inactive | GAL4-VP16 luc inactive
CCOC(=O)[C@@H]1[C@H]2COc3ccc(Br)cc3[C@@H]2N2C(=O)N(c3ccccc3)C(=O)[C@]12C	none
CCOc1ccc(NS(=O)(=O)c2ccc(C(=O)N3CCCCCC3)cc2)cc1	NR2E3 ag-1 73.2 | NR2E3 ag conf inactive | GAL4-VP16 luc inactive
CC1(C(=O)NS(C)(=O)=O)CCN1C(=O)Cc1ccc(Cl)cc1Cl (centres undefined)	none (no result: NR2E3 ag-2)
Cc1cc(C)nc(NS(=O)(=O)c2ccc(NC(=O)Cc3ccc(F)cc3)cc2)n1	none
O=C(O)C(Cc1ccccc1)N1C(=O)/C(=C/C=C/c2ccco2)SC1=S (centres undefined)	none (no result: NR2E3 ag-2)
COc1ccc2cc3c(N)nn(C(=O)Cc4c[nH]c5ccccc45)c3nc2c1	none
COc1ccc2c(CC(=O)Nc3ncc(C)s3)coc2c1	none | NR2E3 ag conf 96 | GAL4-VP16 luc inactive
COc1cccc(CNC(=O)CCCCCn2c(=S)[nH]c3ccc(N4CCOCC4)cc3c2=O)c1	none (no result: MC4R ag barr, NR2E3 ag-1, MC4R antag cAMP)
c1ccc(CNc2ncnc3sccc23)cc1	NR2E3 ag-1 91.3 | NR2E3 ag conf 79.6 | GAL4-VP16 luc inactive
COCc1c(C(=O)OCC(=O)NCCc2ccc(S(N)(=O)=O)cc2)oc2ccccc12	none
Cc1cc(OCC(=O)NCCc2ccc(Cl)cc2)c2c(C)cc(=O)oc2c1	none
Cc1cc(NS(=O)(=O)c2ccc(NC(=O)/C=C/c3ccc(Br)cc3)cc2)no1	none
CC1(C(=O)Nc2ccc3[nH]ncc3c2)CCN1C(=O)Cc1ccc(-c2ccccc2)cc1 (centres undefined)	none (no result: NR2E3 ag-2) | NR2E3 ag conf 78 | GAL4-VP16 luc inactive
Cc1cccc(NC(=O)CSc2ncnc3sc(C)c(C)c23)n1	none (no result: NR2E3 ag-2)
Cc1cc(=O)n2nc(N3CCCC3C(=O)Nc3ccccc3C)sc2n1 (centres undefined)	none
CCOC(=O)C1=Nc2ccccc2C1=[N+]=[N-]	NR2E3 ag-1 97.0 | NR2E3 ag conf inactive | GAL4-VP16 luc 79.4
Cc1sc2ncn(CCn3cnc4sc(C)c(C)c4c3=O)c(=O)c2c1C	none | NR2E3 ag conf inactive | GAL4-VP16 luc inactive
CC(=O)Nc1ccc(S(=O)(=O)Nc2ccc3c(c2)OCCO3)cc1	none (no result: PG9 binder, Rev-erbA mod)
CCCCN(C)C(=O)c1ccc(Nc2nc(C(N)CCc3ccccc3)cs2)nc1 (centres undefined)	none (no result: NR2E3 ag-2)
CC(=O)c1ccc(OCC(=O)NC(=O)NC2CCCCC2)cc1	none | NR2E3 ag conf inactive | GAL4-VP16 luc inactive
C=C(C)c1ccc(C(C)(C)NC(=O)NCc2ccco2)cc1	none
S=C(Nc1ccccc1)Nc1ccc(OCc2ccc(Cl)cc2Cl)cc1	NR2E3 ag-1 75 | NR2E3 ag conf inactive | GAL4-VP16 luc inactive
CC1=NOC(=O)/C1=C\c1ccc(-c2cccc(Cl)c2)o1	none (no result: PG9 binder, Rev-erbA mod)
c1ccc(N=Nc2ccc(C3=NCCO3)cc2)cc1	none (no result: NR2E3 ag-2)
Cc1[nH]oc(=O)c1N=Nc1ccccc1	NR2E3 ag-1 74.8 | NR2E3 ag conf inactive | GAL4-VP16 luc inactive
Cc1cc(C)n(-c2nc3ccccc3nc2Nc2ccc3c(c2)OCO3)n1	none
CCOc1cc(C)c(S(=O)(=O)Nc2ccc3cn[nH]c3c2)cc1C	NR2E3 ag-1 91 (no result: PG9 binder, Rev-erbA mod) | NR2E3 ag conf 86 | GAL4-VP16 luc inactive
CN(Cc1cnc2nc(N)nc(N)c2n1)c1ccc(C(=O)NC(CCC(=O)O)C(=O)O)cc1 (centres undefined)	none (no result: NR2E3 ag-2) | NR2E3 ag conf inactive | GAL4-VP16 luc inactive
O=C(Nc1ccc2c(c1)C(=O)NC2=O)c1ccc(Cl)s1	none
Cc1ccc(C2C(C(=O)c3cc4ccccc4o3)=C(O)C(=O)N2CCN2CCOCC2)o1 (centres undefined)	none (no result: Rev-erbA mod)

Source: PubChem
